Rows were chosen to be rich in hits. Some 5.7% of all compounds tested hit in one or more screens of this group.
Beta cell apopt = beta cell apoptosis inhibition; INS-1E cytokine-induced death, ATP luminescence, 48 h; percent of positive-control rescue, neutral wells zero; protection from apoptosis, % (concentration not given with the values); 300,000 tested, 0.8% active; AID 435005;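 active means Every replicate reaches about 75%, or at least half do and their mean reaches it too, limit read from the data; inconclusive means At least half of replicates reach the limit but their mean does not; inactive means Under half of replicates reach the limit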;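 further: 0% = cytokine-treated negative control wells and 100% = positive control rescue; higher means more ATP so stronger rescue from cytokine killing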
Calb FLC = C. albicans growth modulation with fluconazole; C. albicans CaCi-2 (fluconazole-resistant clinical isolate) + fluconazole, Alamar Blue growth, 48 h; growth inhibition, % (concentration not given with the values); 300,000 tested, 0.57% active; AID 1979;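 active means growth inhibition above about 58% in most replicates, limit read from the data, passing the limit was not always enough; inconclusive means exactly half the replicates above a set limit; inactive means most replicates below a set limit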;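 further: all wells also contain fluconazole at 8 µg/ml as a sub-toxic cotreatment; 0% = median of DMSO wells and 100% = median of geldanamycin control wells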
SKKanGAS inh = blocks kanamycin growth of S. pyogenes SKKanGAS strain; BacTiter-Glo, 6 h; inhibition, % at 7.5 µM; 300,000 tested, 1.3% active; AID 1662;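 active means mean replicate score, as percent of positive control median, at least 50; inconclusive means mean below 50 but one replicate at or above 50; inactive means mean and every replicate below 50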;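 further: strain carries kanamycin resistance gene driven by streptokinase promoter and grows in 40 µg/ml kanamycin; loss of luminescence reflects streptokinase promoter inhibition or plain growth inhibition; 0% = median of DMSO wells and 100% = positive control at its reference dose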
CSC inhib = blocks cancer stem cells | 300,000 tested, 1.1% active | cancer stem cell-like cells viability, luminescence | AID 2717 | inhibition, % at 7.5 µM; in the data active means inhibition above about 75%; inconclusive means no clear call, values can overlap the other calls; tested in HMLE shEcad cells
T cruzi inh = blocks replication of Trypanosoma cruzi | T. cruzi beta-gal in NIH3T3, luminescence, 90 h | inhibition, % (concentration not given with the values) | 300,000 tested, 1.4% active;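 active means mean inhibition across valid replicates above about 55%, limit read from the data; inconclusive means mean below that limit but half or more replicates reach it; inactive means mean below it, under half of replicates reach it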;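 further: signal also drops with host cell toxicity which is not excluded here; 0% = plate median of DMSO wells and 100% = zero luminescence signal; higher percent means less beta-gal luminescence so fewer parasites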
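System: mouse NIH/3T3 fibroblasts infected with β-gal-expressing T. cruzi Tulahuen C4 / Input: NIH/3T3 cells, 5,000 per well / Buffer or medium: Low-serum DMEM with 2% FBS / Probe or stimulus: 5000 reporter trypomastigotes per well / Schedule: ≥90 h infection period, 3 h prior cell attachment / Measured by: GalScreen luminescence, 60 min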
Mdm2 MdmX PPI = disrupts the human Mdm2-MdmX interaction. SaOS-2 split-luciferase Mdm2/MdmX complementation, luminescence. inhibition, % at 8 µM. 330,000 tested, 3% active. AID 485346;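 active means inhibition of at least 50% at 8 µM in the primary screen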
Target sequence (O15151 whole entry, looked up): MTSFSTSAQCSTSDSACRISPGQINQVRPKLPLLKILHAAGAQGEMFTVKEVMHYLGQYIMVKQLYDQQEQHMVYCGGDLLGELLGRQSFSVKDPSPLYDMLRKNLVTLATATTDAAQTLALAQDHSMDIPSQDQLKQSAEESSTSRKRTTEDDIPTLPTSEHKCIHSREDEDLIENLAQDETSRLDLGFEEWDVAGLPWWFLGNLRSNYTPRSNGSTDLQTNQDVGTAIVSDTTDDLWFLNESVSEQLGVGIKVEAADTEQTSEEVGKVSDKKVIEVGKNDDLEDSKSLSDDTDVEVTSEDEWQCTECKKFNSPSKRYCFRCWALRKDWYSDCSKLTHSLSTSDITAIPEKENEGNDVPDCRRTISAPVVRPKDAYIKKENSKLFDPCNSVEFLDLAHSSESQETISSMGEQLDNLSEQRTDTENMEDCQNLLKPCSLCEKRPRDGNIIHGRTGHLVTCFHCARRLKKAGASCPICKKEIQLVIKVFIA
Target sequence (Q00987 whole entry, looked up): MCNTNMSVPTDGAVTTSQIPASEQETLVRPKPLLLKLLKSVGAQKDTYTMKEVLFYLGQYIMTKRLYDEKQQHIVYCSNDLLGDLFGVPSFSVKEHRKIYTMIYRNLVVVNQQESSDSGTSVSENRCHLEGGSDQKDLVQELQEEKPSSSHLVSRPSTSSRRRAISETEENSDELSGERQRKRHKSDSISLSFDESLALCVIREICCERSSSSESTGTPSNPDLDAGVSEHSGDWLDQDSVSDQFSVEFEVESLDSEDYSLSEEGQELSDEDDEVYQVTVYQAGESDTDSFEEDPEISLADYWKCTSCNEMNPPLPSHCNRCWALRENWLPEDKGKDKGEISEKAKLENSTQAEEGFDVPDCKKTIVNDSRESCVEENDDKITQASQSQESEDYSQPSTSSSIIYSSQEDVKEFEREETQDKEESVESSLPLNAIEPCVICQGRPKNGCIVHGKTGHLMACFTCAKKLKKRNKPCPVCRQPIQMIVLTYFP
Mdm2-MdmX conf = confirmation of human Mdm2/MdmX interaction inhibitors; shares compounds with Mdm2 MdmX PPI; 10,000 tested, 55% active; AID 489028; Mdm2-MdmX binding, luminescent assay; inhibition, % at 8 µM; in the data active means inhibition above about 40%
FLuc counter = full-length luciferase inhibition in Mdm2/MdmX counter-screen; shares compounds with Mdm2 MdmX PPI; 6,200 tested, 77% active; SaOS-2 full-length luciferase counterscreen, luminescence; AID 504607; inhibition, % at 8 µM;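 active means mean inhibition at 8 µM reaching about 37%, which flags the compound as non-specific, limit read from the data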;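 further: p53-null SaOS-2 cells with luciferase driven by a doxycycline-inducible promoter; compound on cells about two nights before reading with doxycycline added after day one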
* = called active by the depositor; ? = inconclusive; · = not tested or not shown; + = active, no number.

SMILES	Beta cell apopt	Calb FLC	SKKanGAS inh	CSC inhib	T cruzi inh	Mdm2 MdmX PPI	Mdm2-MdmX conf	others
Cc1nnsc1-c1onc(C)c1C(=O)Nc1cc(Cl)cc(Cl)c1	77*	-6	27	25	23	76*	16
CN(C)CCCN(C(=O)/C=C/c1cccs1)c1nc2ccc(F)cc2s1	20	2	3	12	42	59*	39	FLuc counter=63*
Cc1cccc(NC(=O)CSc2nc3ccccc3nc2N2CCCC2)c1	-3	-1	3	25	-1	85*	45*	FLuc counter=81*
NC1=NC[C@H](CC2CCCCC2)N1CCc1cc(C(F)(F)F)cc(C(F)(F)F)c1	40	92*	5	102*	30	100*	81*	FLuc counter=59*
CC(NC(=O)CN(c1cccc(C(F)(F)F)c1)S(=O)(=O)c1ccc(Cl)c([N+](=O)[O-])c1)c1ccccc1 (configuration not stated)	7	3	13	98*	5	82*	55*	FLuc counter=35
CCc1ccc(N(CC(=O)N2CCOCC2)S(C)(=O)=O)cc1	-4	1	-3	-8	-2	18	·
CCn1cc(C(=O)NCc2ccco2)c(=O)c2ccc(C)nc21	1	-3	3	-6	1	-13	·
O=C(N/N=C/c1ccccc1)c1[nH]c2ccc(Br)cc2c1-c1ccccc1	10	5	-2	46	-8	63*	67*	FLuc counter=83*
CCCCC(=O)NC(c1ccco1)c1c(O)ccc2ccccc12 (configuration not stated)	1	2	-11	-22	17	22	·
CCOc1ccc(Cl)cc1S(=O)(=O)N1CCC(C(=O)NCc2cccnc2)CC1	-8	9	2	-15	6	21	·
CCOCCCNC(=O)CN1CCN(S(=O)(=O)c2ccc3c(c2)CCC3)CC1	-4	·	·	1	·	-28	·
Cc1nn(C)c(C)c1/C=C(/C(=O)C(C)(C)C)n1cncn1	-22	30	-7	-10	-32	15	·
CCN1CCN(CCCNC(=O)c2ccc(/C=C3/Oc4ccccc4N(Cc4cccc(C)c4)C3=O)cc2)CC1	27	10	12	-4	48	100*	33
Cc1ccc(C(=O)N2CCN(c3ccc(NC(=O)c4cccnc4)cc3)CC2)cc1	9	-6	0	12	1	20	·
CC(=O)c1ccc(N(CC(=O)NCCc2ccccc2)C(=O)c2csnn2)cc1	-2	-4	13	-21	-1	19	·
Cn1cc([N+](=O)[O-])c(C(=O)NC2CCCCCCC2)n1	·	12	-5	-7	-8	2	·
CCOc1ccccc1/C=N\Nc1cnn(Cc2ccccc2)c(=O)c1Cl	-2	-3	35	-3	56*	53*	24
CC(C(=O)NC1CCCCC1)N(Cc1ccccc1)C(=O)c1snc(C(N)=O)c1N (configuration not stated)	-4	-3	-1	-1	8	-13	·
COc1cccc(NC(=O)c2nc(SC)ncc2Cl)c1	-13	11	-3	0	0	9	·
O=C(N1CCN(c2ccccn2)CC1)N1c2ccccc2Sc2ccccc21	12	23	7	73	20	79*	68*	FLuc counter=78*
C=C(C(=O)c1ccccc1)C(C)CC(=O)c1ccccc1 (configuration not stated)	-28	2	12	32	-76	64*	61*	FLuc counter=32
CC1(C)Cc2c(sc(NC(=O)c3ccc4ncsc4c3)c2C(N)=O)C(C)(C)N1	-10	-6	6	14	1	75*	27
CCCCC(=O)NC(c1ccc(Cl)cc1Cl)c1ccc2cccnc2c1O (configuration not stated)	85*	96*	92*	109*	64*	77*	87*	FLuc counter=51*
O=c1cc(N2CCN(c3cccc(Cl)c3)CC2)[nH]c(=O)n1C1CCCCC1	89*	2	-4	66	16	84*	72*	FLuc counter=40*
O=C(CSc1ccc2ccccc2n1)NCCCN1CCCC1=O	0	·	·	-21	·	14	·
SMILES	Beta cell apopt	Calb FLC	SKKanGAS inh	CSC inhib	T cruzi inh	Mdm2 MdmX PPI	Mdm2-MdmX conf	others
OCC[C@@H]1C[C@H](O)[C@@H](O)[C@@]2(CCCc3ccccc3O2)O1	-1	-2	7	-1	0	0	·
Cc1cc(C)c(-c2csc(NC(=O)c3n[nH]c(=O)c4ccccc34)n2)c(C)c1	6	3	31	·	14	60*	62*	FLuc counter=68*
Oc1ccc(CNc2ccc(F)cc2)c2cccnc12	92*	34	4	27	55*	85*	80*	FLuc counter=36
CCc1ccc(C(=O)N2CCC(c3nc4ccccc4s3)CC2)cc1	-4	0	15	-15	5	33	·
COc1ccc(NS(=O)(=O)c2cc(OC)ccc2NC(=O)c2cc(C)oc2C)cc1	10	-3	5	57	7	51*	61*	FLuc counter=48*
CCCc1cc(=O)n2nc(N3CCC(C(=O)N4CCN(c5cccc(OC)c5)CC4)CC3)sc2n1	3	1	5	26	3	1	·
O=C(Nc1nc2c(s1)CN(Cc1ccccc1)CC2)c1cccc(S(=O)(=O)N2CCc3ccccc32)c1	2	5	12	41	30	-8	·
Cn1cc([N+](=O)[O-])c(C(=O)NC2CCCCCC2)n1	-5	-5	-6	-4	-6	29	·
COc1ccc2oc(-c3ccc(NC(=O)c4ccc(N5CCOCC5)c([N+](=O)[O-])c4)cc3)nc2c1	14	59	8	9	-27	56*	28
Cc1cc(C(=O)N/N=C/c2cc(Br)ccc2OC(=O)c2ccccc2)n[nH]1	100*	·	·	61	·	51*	39	FLuc counter=19
CC1/C(=N/O)CC(c2ccccc2)NC1c1ccccc1 (configuration not stated)	2	-15	-2	-6	10	-13	·
CN1C(=O)/C(=C/c2cc(N=Nc3ccccc3)ccc2O)SC1=S	4	-2	34	+	-4	92*	47*	FLuc counter=53*
COc1ccccc1NC(=O)c1ccc(C(=O)Nc2ccccc2OC)nc1	-4	-10	1	7	-7	26	·
COc1cc(C(Nc2ccccn2)c2ccc3ccc(C)nc3c2O)cc(OC)c1O (configuration not stated)	3	113*	9	70	52	79*	81*	FLuc counter=51*
Nc1nc(-c2cccnc2)nc(N2CCCCC2)n1	·	11	0	-12	-5	16	·
Cc1ccccc1CSc1nc2[nH]ncc2c(=O)[nH]1	-5	6	8	14	-2	-2	·
O=C(NC(=S)NN1CCOCC1)c1cc(Br)ccc1Cl	-3	·	·	-10	·	3	·
